Test [1] in a line: Antioxidant activity assessed as trolox equivalents of ABTS radical scavenging activity by TEAC assay. Format: functional. In outline: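 ABTS radical cation made from 7 mM ABTS and 2.45 mM potassium persulfate, 12 h dark at room temperature, diluted in PBS pH 7.4 to A734 0.70, equilibrated at 30 °C. Samples in methanol at 0.3–2 mM stock levels, 10 μL plus 1 mL ABTS. % inhibition of A734 versus methanol blank plotted against concentration, in triplicate. TEAC = Trolox concentration equivalent to 1 mM compound; quercetin as reference.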

Test [2] can be described thus: Antioxidant activity assessed as autoxidation of linoleic acid by beta-carotene autoxidation assay. Format: functional. In outline: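 Linoleic acid (20 mg), Tween 20 (200 mg) and β-carotene (2 mg in 10 mL CHCl3) mixed, CHCl3 removed, 50 mL oxygen-saturated water added. Samples oxidised at 50 °C for 3 h, A470 read at intervals. AA = [1 − (A0 − At)/(A00 − A0t)] × 100 versus no-compound control, reported at 60 and 120 min; BHT as control substance.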

Calls of active or inactive are those of the source. The rule behind the calls is not given here.

On to `O=C(/C=C/c1ccc(O)cc1)O[C@H]1[C@H](Oc2ccc(C(=O)/C=C/c3ccc(O)cc3)c(O)c2O)O[C@H](CO)[C@@H](O)[C@@H]1O`, for which, in test [1], the Activity was determined as 1.93 mM. Further, in test [2], the outcome was Active.

`CC(=O)O[C@H]1[C@H](Oc2ccc(C(=O)/C=C/c3ccc(O)cc3)c(O)c2O)O[C@H](COC(=O)/C=C/c2ccccc2)[C@@H](O)[C@@H]1O`: the Activity in test [1] is 1.6 mM. Moreover, in test [2], the result was Active.

As to `O=c1c(O)c(-c2ccc(O)c(O)c2)oc2cc(O)cc(O)c12`, in test [1], the Activity was determined as 2.6 mM.

Consider `O=C1C[C@@H](c2ccc(O)c(O)c2)Oc2cc(O[C@@H]3O[C@H](CO)[C@@H](O)[C@H](O)[C@H]3O)cc(O)c21`, for which the Activity in test [1] is 1.26 mM.

Regarding `CC(=O)OC[C@H]1O[C@@H](Oc2ccc(C(=O)/C=C/c3ccc(O)cc3)c(O)c2O)[C@H](OC(=O)/C=C/c2ccc(O)cc2)[C@@H](O)[C@@H]1O`, in test [1], the Activity was determined as 1.71 mM. Further, the result in test [2] was Active.

In the case of `CC(C)=CCc1c(O[C@@H]2O[C@H](CO)[C@@H](O)[C@H](O)[C@H]2O)ccc(C(=O)/C=C/c2ccc(O)cc2)c1O`, the Activity in test [1] is 2.26 mM. In addition, the outcome in test [2] was Active.

For the compound `O=C1C[C@@H](c2ccc(O[C@@H]3O[C@H](CO)[C@@H](O)[C@H](O)[C@H]3O)cc2)Oc2cc(O)cc(O)c21`, the Activity in test [1] came out at 0.782 mM.

`O=C1C[C@@H](c2ccc(O)cc2)Oc2cc(O)cc(O)c21`: the Activity in test [1] was 0.77 mM.

Source of the values: ChEMBL document CHEMBL1146566, “Antioxidant chalcone glycosides and flavanones from Maclura (Chlorophora) tinctoria” (J Nat Prod, 2003).
